Experimental data of several laboratories.
HRH1: Histamine H1 receptor (HRH1, Homo sapiens, UniProt P35367)
PADI4: Protein-arginine deiminase type-4 (PADI4, Homo sapiens, UniProt Q9UM07)
PKN1: Serine/threonine-protein kinase N1 (PKN1, Homo sapiens, UniProt Q16512)
MAOB: Amine oxidase [flavin-containing] B (MAOB, Homo sapiens, UniProt P27338)
CA9: Carbonic anhydrase 9 (CA9, Homo sapiens, UniProt Q16790)

The koff of CN1CCC(=C(c2ccccc2)c2ccccc2)CC1 is reported as 0.00583 s⁻¹ (HRH1; binding).
N=C(CF)NCCC[C@H](NC(=O)c1ccccc1C(=O)O)c1nn[nH]n1 has a kinact/KI of 780 M⁻¹ s⁻¹ (PADI4; enzyme activity, inhibitor).
For CCn1c(=O)c(-c2ccc(Cl)cc2Cl)cc2cnc(Nc3ccc(N4CCNCC4)c(F)c3)nc21, the activity vs control was 47% (PKN1; enzyme activity, inhibitor; 1 µM).
With O=C(Nc1ccccc1)c1ccccc1O the inhibition was 5% (MAOB; enzyme activity, inhibitor; 1 µM, 20 min).
With CCOC(=O)C1CSc2[nH]c(=O)sc2C1c1cn(-c2ccccc2)nc1-c1ccccc1 (centres unmarked) the inhibition was 29% (CA9; enzyme activity, inhibitor; 0.1 µM).
O=C(Nc1ccc([N+](=O)[O-])cc1Cl)c1ccc(Cl)cc1 gave an inhibition of 25% (MAOB; enzyme activity, inhibitor; 1 µM, 20 min).
The activity vs control of C[C@@H]1CN(CC(=O)Nc2ccc3c(c2)Cc2cccc(-c4cc(=O)cc(N5CCOCC5)o4)c2S3)C[C@H](C)O1 is reported as 79% (PKN1; enzyme activity, inhibitor; 1 µM).
For O=C(Nc1ccccc1)c1cc(Cl)ccc1O, the inhibition was 44% (MAOB; enzyme activity, inhibitor; 1 µM, 20 min).
The inhibition of CCOC(=O)C1CSc2[nH]c(=O)sc2C1c1cn(-c2ccccc2)nc1-c1ccc(Br)cc1 (centres unmarked) is reported as 61% (CA9; enzyme activity, inhibitor; 1 µM).
The ΔTm of Nc1ncnc2c1ncn2[C@@H]1O[C@H](COP(=O)(O)OP(=O)(O)O)[C@@H](O)[C@H]1O is reported as 4.5 to 4.8 °C (Katanin p60 ATPase-containing subunit A1 (Homo sapiens, UniProt O75449, D210C); thermal stability, DSF; 1 mM).
For COc1cc2ncn(-c3cc(OCc4ccccc4C(F)(F)F)c(C(N)=O)s3)c2cc1OC, the activity vs control was 56% (PKN1; enzyme activity, inhibitor; 1 µM).
O=C1NC(=S)C(=Cc2cn(-c3ccccc3)nc2-c2ccc(Br)cc2)S1 has an inhibition of 33.5% (CA9; enzyme activity, inhibitor; 0.1 µM).
O=C(Nc1ccc(N2C(=O)c3ccccc3C2=O)c(Cl)c1)c1ncccc1O gave an Emax of 106% (Metabotropic glutamate receptor 1 (GRM1, Homo sapiens, UniProt Q13255); calcium signal, positive allosteric modulator; T-REx-293).
COc1cc2c(CCNC(C)=O)c[nH]c2cc1O has a Km of 8.2 µM (Sulfotransferase 1A1 (SULT1A1, Homo sapiens, UniProt P50225); enzyme activity, substrate; pH 7).
With CC(C)(C)n1nnc([C@H](CCCNC(=N)CCl)NC(=O)c2ccccc2)n1 the kinact/KI was 11.8 M⁻¹ s⁻¹ (PADI4; enzyme activity, inhibitor).
For CN1CCC(=C2c3ccccc3CCc3ccccc32)CC1, the koff was 8.33e-05 s⁻¹ (HRH1; binding).
The kinact/KI of CC(C)(C)n1nnc([C@H](CCCNC(=N)CF)NC(=O)c2ccccc2)n1 is reported as 4.33 M⁻¹ s⁻¹ (PADI4; enzyme activity, inhibitor).
NNCCc1ccc(NC(=O)CCCc2ccccc2)cc1 gave a KI (inactivation) of 6.5 µM (MAOB; enzyme activity, inhibitor).
With C=CCn1c(=O)c2cnc(Nc3ccc(N4CCN(C)CC4)cc3)nc2n1-c1cccc(C(C)(C)O)n1 the activity vs control was 60% (PKN1; enzyme activity, inhibitor; 1 µM).
For COc1cc(NC(C)=O)c(Cl)cc1C(=O)Nc1nccs1, the inhibition was -13.1% (Endothelin receptor type B (EDNRB, Homo sapiens, UniProt P24530); cell-free assay; 10 µM).
CC#CC(=O)Nc1cc2c(Nc3ccc(F)c(Cl)c3)ncnc2cn1 has an activity vs control of 81% (PKN1; enzyme activity, inhibitor; 1 µM).
With CCOC(=O)C1CSc2[nH]c(=O)sc2C1c1cn(-c2ccccc2)nc1-c1ccc(C)cc1 (centres unmarked) the inhibition was 76.9% (CA9; enzyme activity, inhibitor; 10 µM).
For Cc1cc(N)ccc1NC(=O)c1ccccc1, the inhibition was -2% (MAOB; enzyme activity, inhibitor; 1 µM, 20 min).
Cc1ccc(-c2nn(-c3ccccc3)cc2C2c3sc(=O)[nH]c3SC3C(=O)N(c4ccccc4)C(=O)C32)cc1 (centres unmarked) has an inhibition of 17.8% (CA9; enzyme activity, inhibitor; 10 nM).
With N#Cc1ccc(NC(=O)c2ccccc2O)cc1 the inhibition was 32% (MAOB; enzyme activity, inhibitor; 1 µM, 20 min).
For N=C(CF)NCCC[C@H](NC(=O)c1ccc(-c2ccccc2)cc1)c1nn[nH]n1, the kinact/KI was 3.5 M⁻¹ s⁻¹ (PADI4; enzyme activity, inhibitor).
CCOC(=O)C1CSc2[nH]c(=O)sc2C1c1cn(-c2ccccc2)nc1-c1ccc(OC)cc1 (centres unmarked) gave an inhibition of 21.5% (CA9; enzyme activity, inhibitor; 10 nM).
COc1cc(N2CCOCC2)ccc1NC(=O)c1csc(-c2cccnc2)n1 has an activity vs control of 87% (PKN1; enzyme activity, inhibitor; 1 µM).
O=C(Nc1ccc([N+](=O)[O-])cc1C(F)(F)F)c1cc(Cl)ccc1O has an inhibition of 30% (MAOB; enzyme activity, inhibitor; 1 µM, 20 min).
With CN(C)c1ccc(-c2nc3ncc(Cl)c(N4CCN(CC(=O)Nc5nccs5)CC4)c3[nH]2)cc1 the activity vs control was 32% (PKN1; enzyme activity, inhibitor; 1 µM).
For Cc1cc([N+](=O)[O-])ccc1NC(=O)c1ccc2c(c1)OCO2, the inhibition was 24% (MAOB; enzyme activity, inhibitor; 1 µM, 20 min).
CN1CCC(C2c3ccccc3CCc3ccccc32)CC1 has a kon of 717000 M⁻¹ s⁻¹ (HRH1; binding).
With O=C(Nc1ccc(C(F)(F)F)cc1)c1cc2ccccc2cc1O the inhibition was 67% (MAOB; enzyme activity, inhibitor; 1 µM, 20 min).
With Cn1c(=O)n(-c2ccc(C(C)(C)C#N)cc2)c2c3cc(-c4cnc5ccccc5c4)ccc3ncc21 the activity vs control was 84% (PKN1; enzyme activity, inhibitor; 1 µM).
CN1CCN(C2c3ccccc3C=Cc3ccccc32)CC1 has a koff of 0.000583 s⁻¹ (HRH1; binding).
